Like-named read-outs stand apart in the source and are kept apart here.
Key:
tadpoles [1] = conditions: cited from earlier work
[2] = molecular target: rat α1β2γ2L GABAA receptors expressed in Xenopus laevis oocytes (Rattus norvegicus, UniProt P62813); type: cell-based; conditions: 2 μM GABA, compound up to 10 μM
Procedure, shortened: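 Rat α1, β2, γ2L cRNA (equal parts, 20-40 ng total) injected into defolliculated stage V-VI oocytes, which were held at 18 °C in supplemented ND96 (pH 7.4) and recorded 2-5 days later. Two-electrode voltage clamp at −70 mV. Response was the current ratio with/without compound, against 2 μM GABA. Direct gating: 10 μM compound without GABA, as a ratio to the 2 μM GABA current. ≥4 oocytes; SEM.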

[3] = molecular target: α1(Q241L)β2γ2L GABAA receptors (Rattus norvegicus, UniProt P62813, Q268L); assay: Potentiation of GABA currents in oocytes expressing the steroid-insensitive α1; type: cell-based; conditions: GABA 2 TM, −70 mV, 4 WT and 4 mutant oocytes
tadpoles [4] = assay: Tadpole loss of righting reflex; type: in vivo; conditions: loss of swimming reflex; None = all tadpoles had a swimming response at 10 μM
[5] = read-out: tadpole LRR EC50, loss of righting reflex, literature values ref 14

Compound: C[C@@]12CC[C@H](O)C[C@H]1CC[C@@H]1[C@@H]2CC[C@@]2(C)C(=O)CC[C@@H]12 (single isomer, unassigned) [compound ent-2, ent-androsterone]
- EC50 (tadpoles [1]; [5]): 1420 ± 180 nM

Compound: C[C@@]12CC[C@H](O)C[C@H]1CC[C@@H]1[C@@H]2[C@H](OCc2ccccc2)C[C@@]2(C)C(=O)CC[C@@H]12 (single isomer, unassigned) [compound ent-4, (3β,5β,8α,9β,10α,11α,13α,14β)-11-Benzyloxy-3-hydroxyandrostan-17-one]
- effect on GABA-mediated currents [2]: weakly inhibit

Compound: C[C@@]12CC[C@H](O)C[C@H]1C[C@@H](OCc1ccccc1)[C@@H]1[C@@H]2CC[C@@]2(C)C(=O)CC[C@@H]12 (single isomer, unassigned) [compound ent-6, (3β,5β,7α,8α,9β,10α,13α,14β)-7-Benzyloxy-3-hydroxyandrostan-17-one]
- effect of the α1 Q241L mutation on potentiation of GABA currents ([3]; compound 1 TM): abolishes, completely or nearly completely

Compound: C[C@@]12CC[C@H](O)C[C@H]1C[C@@H](OCc1ccccc1)[C@@H]1[C@@H]2CC[C@]2(C)[C@H]1CC[C@]21CO1 (single isomer, unassigned) [compound ent-7, (3β,5β,7α,8α,9β,10α,13α,14β,17α)-Spiro[7-Benzyoxyandrostane-17,2′-oxiran]-3-ol]
- effect of the α1 Q241L mutation on potentiation of GABA currents ([3]; compound 0.5 TM): abolishes, completely or nearly completely

Compound: C[C@@]12CC[C@H](O)C[C@H]1CC[C@@H]1[C@@H]2CC[C@]2(C)[C@H]1CC[C@]21CO1 (single isomer, unassigned) [ent-3]
- EC50 (tadpoles [1]; [5]): 1080 ± 10 nM

Compound: CC(=O)[C@H]1CC[C@H]2[C@@H]3CC[C@H]4C[C@H](O)CC[C@]4(C)[C@H]3CC[C@]12C [compound 1, allopregnanolone]
- effect of the α1 Q241L mutation on potentiation of GABA currents ([3]; compound 0.5 TM): eliminates the potentiation
- EC50 (tadpoles [1]; read-out: Tadpole LSR EC50, loss of swimming reflex, literature values ref 27): 5500 ± 500 nM
- EC50 (tadpoles [1]; read-out: tadpole LRR EC50, loss of righting reflex, literature values ref 27): 420 ± 40 nM

Compound: C[C@]12CC[C@@H](O)C[C@@H]1CC[C@@H]1[C@@H]2CC[C@]2(C)C(=O)CC[C@@H]12 [compound 2, androsterone]
- EC50 (tadpoles [1]; [5]): 3380 ± 900 nM

Compound: C[C@]12CC[C@@H](O)C[C@@H]1CC[C@@H]1[C@@H]2CC[C@@]2(C)[C@H]1CC[C@@]21CO1 [compound 3]
- EC50 (tadpoles [1]; [5]): 1350 ± 10 nM

Compound: C[C@]12CC[C@@H](O)C[C@@H]1CC[C@@H]1[C@@H]2[C@@H](OCc2ccccc2)C[C@]2(C)C(=O)CC[C@@H]12 [compound 4, (3α,5α,11β)-11-Benzyloxy-3-hydroxyandrostan-17-one]
- effect of the α1 Q241L mutation on potentiation of GABA currents ([3]; compound 1 TM): abolishes, completely or nearly completely

Compound: C[C@]12CC[C@@H](O)C[C@@H]1CC[C@@H]1[C@@H]2[C@@H](OCc2ccccc2)C[C@@]2(C)[C@H]1CC[C@@]21CO1 [compound 5, (3α,5α,11β,17β)-Spiro[11-benzyloxyandrostane-17,2′-oxiran]-3-ol]
- effect of the α1 Q241L mutation on potentiation of GABA currents ([3]; compound 0.5 TM): abolishes, completely or nearly completely

Compound: C[C@]12CC[C@@H](O)C[C@@H]1C[C@H](OCc1ccccc1)[C@@H]1[C@@H]2CC[C@]2(C)C(=O)CC[C@@H]12 [compound 6, (3α,5α,7β)-7-Benzyloxy-3-hydroxyandrostan-17-one]
- Tadpole LSR EC50 (tadpoles [4]): None^e
- effect on GABA-mediated currents [2]: weakly inhibit

Compound: C[C@]12CC[C@@H](O)C[C@@H]1C[C@H](OCc1ccccc1)[C@@H]1[C@@H]2CC[C@@]2(C)[C@H]1CC[C@@]21CO1 [compound 7, (3α,5α,7β,17β)-Spiro-[7-Benzyloxyandrostane-17,2′-oxiran]-3-ol]
- effect on GABA-mediated currents [2]: weakly inhibit
